Measurements: article PMC6180906 (Biochimica et biophysica acta. Molecular and cell biology …, 2018)
Several values for one entry are separate records, joined by “and”; a condition that tells them apart may be missing. Equal entries are not always repeated.

Legend:
[1] = tested on: Acanthamoeba castellanii trophozoites; test: Time-dependent killing and regrowth in fresh medium; assay type: cell-based; conditions: inhibitor at approximate MAC, then fresh medium for a week
[2] = tested on: Acanthamoeba castellanii trophozoites; test: Trophozoite toxicity assay; assay type: cell-based; conditions: for IC50: Acanthamoeba castellanii, 48 h, read-out: IC50 against trophozoite growth
[3] = tested on: Acanthamoeba castellanii resting cysts; test: Cysticidal / excystment assay; assay type: cell-based; conditions: cysts from the SDS-treated process
[4] = tested on: Acanthamoeba castellanii; assay type: cell-based
[5] = tested on: Acanthamoeba castellanii trophozoites; test: Trophozoite growth with cholesterol supplement; assay type: cell-based; conditions: 10μM in DMSO or as FBS
Summary of the method: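 Axenic static cultures of strain ATCC 30010 were grown in 5 ml ATCC medium 712 in T-flasks at 25 °C with occasional hand shaking, seeded with about 1×10^4 trophozoites. The medium was supplemented with FBS, per ATCC medium, or with 10 µM cholesterol in DMSO. Cells were counted along the growth curve, with viability by trypan blue exclusion.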

[6] = tested on: Saccharomyces cerevisiae strain GL7; test: GL7 sterol auxotroph growth on sterol supplements; assay type: cell-based; conditions: sterol supplement, 72 h
Summary of the method: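 S. cerevisiae GL7 (lanosterol synthase-defective, ergosterol auxotroph) grown in yeast-peptone-dextrose medium with Tween 80 (15 ml/l) and a sterol supplement at 5 mg/l, or no sterol, for 72 h. Cell density was followed to stationary phase. Sterols were recovered from cells and analysed.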

[7] = target: T1, AcCYP51 (Acanthamoeba castellanii, UniProt L8GJB3); test: CYP51 reconstitution assay, AfCPR1 redox partner, products by GC-MS; assay type: biochemical; conditions: for Yield of 14-desmethyl product from substrate by AcCYP51 (GCMS): AfCPR1 redox partner; for AcCYP51 AfCPR kcat: CYP51 reconstitution assay, 50 μM sterol, AfCPR redox partner
[8] = target: T1, AcCYP51; test: AcCYP51 sterol ligand binding, spectral titration; conditions: for AcCYP51 Kd: progressive titration of 4 M AcCYP51 with sterol in 40% (W/V) HPCP
[9] = target: Ac24-SMT (Acanthamoeba castellanii, UniProt L8GKC5); conditions: sterol 5 μM to 150 μM, 150 μM SAM, 80 μg SMT; cited from earlier work
[10] = target: Ac28-SMT (Acanthamoeba castellanii, UniProt L8GNG7); conditions: sterol 5 μM to 150 μM, 150 μM SAM, 80 μg SMT; cited from earlier work

Row | Compound | AcCYP51 AfCPR kcat [7] [s⁻¹] | 24-SMT kcat [9] [s⁻¹] | 28-SMT kcat [10] [s⁻¹] | also measured
1 | C[C@H](CCCN(C)C)[C@H]1CC[C@@]2(C)[C@@H]3CC[C@H]4C(C)(C)[C@@H](O)CC[C@@]45C[C@@]35CC[C@]12C [25-azacycloartanol] | – | – | – | Growth after 48 h treated pellets were transferred to fresh medium [1]: no growth; IC50 [2]: 0.025 µM; MAC (minimum amoebicidal concentration) ([2]; lowest concentration with no visible live trophozoites, 48 hr): 1 to 3 µM
2 | O=c1[nH]c(=O)n([C@H]2C[C@H](O)[C@@H](CO)O2)cc1F [FUdR, 5-fluor-2-deoxyuridine] | – | – | – | Excystment of resting cysts into trophozoites under treatment [3]: easily excysted into trophozoites by 3 days; Encysted cells alive by trypan blue staining ([4]; cultures with inhibitor at stationary phase of control): > 95%
3 | CC(C)CCC[C@@H](C)[C@H]1CC[C@H]2[C@@H]3CC=C4C[C@@H](O)CC[C@]4(C)[C@H]3CC[C@]12C [cholesterol] | – | – | – | Effect of supplement on trophozoite growth [5]: only a minor stimulation effect
4 | CC(C)[C@@H](C)/C=C/[C@@H](C)[C@H]1CC[C@H]2[C@@H]3CC=C4C[C@@H](O)CC[C@]4(C)[C@H]3CC[C@]12C [compound 1, Ergosta-5,22-dienol] | – | – | – | GL7 cell density at stationary phase / growth arrest [6]: 1 × 10^8 cells/ml
5 | CC(C)[C@@H](C)/C=C/[C@@H](C)[C@H]1CC[C@H]2C3=CC=C4C[C@@H](O)CC[C@]4(C)[C@H]3CC[C@]12C [compound 2, Ergosta-5,7,22-trienol] | – | – | – | GL7 cell density at stationary phase / growth arrest [6]: ~1 × 10^8 cells/ml
6 | CC[C@@H](C=C[C@@H](C)[C@H]1CC[C@H]2[C@@H]3CC=C4C[C@@H](O)CC[C@]4(C)[C@H]3CC[C@]12C)C(C)C [compound 6, Poriferasta-5,22 -dienol] | – | – | – | GL7 cell density at stationary phase / growth arrest [6]: 1 × 10^8 cells/ml
7 | C=C(CC[C@@H](C)[C@H]1CC[C@@]2(C)C3=C(CC[C@]12C)[C@@]1(C)CC[C@H](O)[C@@H](C)[C@@H]1CC3)C(C)C [compound 10] | 0.127 ± 0.00083 | 0 | 0 | Yield of 14-desmethyl product from substrate by AcCYP51 (GCMS) ([7]; listed as obtusifoliol): < 95% and 95%; AcCYP51 AfCPR kcat ([7]; listed as obtusifoliol): 0.127 s⁻¹; Kd [8]: 41 ± 3 µM
8 | CC[C@@H](C=C[C@@H](C)[C@H]1CC[C@H]2C3=CC=C4C[C@@H](O)CC[C@]4(C)[C@H]3CC[C@]12C)C(C)C [compound 11, Poriferasta-5,7,22-trienol] | – | – | – | GL7 cell density at stationary phase / growth arrest [6]: 1 × 10^8 cells/ml
9 | C=C(CC[C@@H](C)[C@H]1CC[C@H]2C3=CC[C@H]4[C@H](C)[C@@H](O)CC[C@]4(C)[C@H]3CC[C@]12C)C(C)C [compound 14, 4α-Methylergosta-7, 24(28)-dienol] | 0 | 0 | 0.0133 ± 0.00067 | –
10 | CC(C)=CCC[C@@H](C)[C@H]1CC[C@@]2(C)[C@@H]3CC[C@H]4C(C)(C)[C@@H](O)CC[C@@]45C[C@@]35CC[C@]12C [compound 21, Cycloart-24(25)-enol] | 0 | 0.025 ± 0.0012 | 0.0075 ± 0.0005 | Yield of 14-desmethyl product from substrate by AcCYP51 (GCMS) [7]: no metabolism occurred; Kd [8]: 18 ± 5 µM
11 | C=C(CC[C@@H](C)[C@H]1CC[C@@]2(C)[C@@H]3CC[C@H]4[C@H](C)[C@@H](O)CC[C@@]45C[C@@]35CC[C@]12C)C(C)C [compound 24, 4α-Methylcycloart-24(28)-enol] | 0.00067 ± 0.00017 | – | – | Yield of 14-desmethyl product from substrate by AcCYP51 (GCMS) [7]: ~ 1%; AcCYP51 Kd [8]: No fit
12 | C=C(CC[C@@H](C)[C@H]1CC[C@@]2(C)[C@@H]3CC[C@H]4C(C)(C)[C@@H](O)CC[C@@]45C[C@@]35CC[C@]12C)C(C)C [compound 27, Cycloart-24(28)-enol] | 0 | 0 | 0.00383 ± 0.00083 | AcCYP51 Kd [8]: No fit
13 | C=C(CCC(C)C1CCC2(C)C3=C(CCC12C)C1(C)CCC(O)C(C)(C)C1CC3)C(C)C (stereo not drawn) [compound 32, Lanosta-8,24(28)-dienol] | 0.0533 ± 0.00067 | – | – | Kd [8]: 51 ± 10 µM
14 | CC(C)=CCC[C@@H](C)[C@H]1CC[C@@]2(C)C3=C(CC[C@]12C)[C@@]1(C)CC[C@H](O)C(C)(C)[C@@H]1CC3 [compound 33, Lanosta-8,24(25)-dienol] | 0.0283 ± 0.00017 | 0.025 ± 0.00017 | 0.00383 ± 0.00017 | Kd [8]: 46 ± 3 µM
15 | CC(C)CCC[C@@H](C)[C@H]1CC[C@@]2(C)C3=C(CC[C@]12C)[C@@]1(C)CC[C@H](O)C(C)(C)[C@@H]1CC3 [compound 34, Lanost-8-enol] | 0.0333 ± 3.3e-05 | – | – | –
16 | CC(C)=CCC[C@@H](C)[C@H]1CC[C@@]2(C)C3=C(CC[C@]12C)[C@@]1(C)CC[C@H](O)C[C@@H]1CC3 [compound 35, 14α-Methylcholest-8,24(25)-dienol] | 0.0267 ± 0.0013 | 0.025 ± 0.00083 | 0.0065 ± 0.00033 | –
17 | CC(C)=CCCC(C)C1CCC2(C)C3=CCC4C(C)(C)C(O)CCC4(C)C3CCC12C (stereo not drawn) [compound 36, Lanosta-7,24(25)-dienol] | 0 | – | – | –
18 | CC(C)=CCC[C@@H](C)[C@H]1CC[C@@]2(C)C3=C(CC[C@]12C)[C@@]1(C)CC[C@H](O)[C@@H](C)[C@@H]1CC3 [compound 37, 4α, 14α-Dimethylcholesta-8,24(25)-dienol] | 0 | 0.025 ± 0.00067 | 0.0123 ± 0.00033 | –
19 | C[C@@H](c1ncncc1F)[C@](O)(Cn1cncn1)c1ccc(F)cc1F [voriconazole, reference compound] | – | – | – | Growth after 48 h treated pellets were transferred to fresh medium [1]: a few thousand trophozoites were evident; IC50 [2]: 0.14 µM; Number of cells at 48 h ([4]; reduced by a factor of 10, most dead by trypan blue staining): 2–3 × 10^4 cells/ml
